Assay results taken from ChEMBL document CHEMBL1687720 (Antimicrob Agents Chemother, 2009).

Experiments:
[1] = tested on: A549; test: Inhibition of glutathione S-transferase in human A549 cells assessed as enzyme activity at 158 µM after 24 hrs relative to untreated control; design: scale not given: the % may be the effect or the level left
[2] = biological target: Thioredoxin reductase (Homo sapiens, UniProt Q16881+Q9NNW7+Q86VQ6); test: Inhibition of thioredoxin reductase in human A549 cells assessed as enzyme activity at 158 µM after 24 hrs by DTNB assay relative to untreated control; design: scale not given: the % may be the effect or the level left
[3] = tested on: A549; test: Effect on thioredoxin reductase expression in human A549 cells assessed as transcript level at 24 nM after 24 hrs by RT-qPCR analysis relative to untreated control; type: functional; conditions: in the assay text read “24 µM” for “24 nM”
Outline: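 A549 cells are seeded at 2.5 × 10^5 per 25-cm2 well. At 40–45% confluence they are treated for 24 h with 166 or 662 μM, 158 or 315 μM, or 5 or 24 μM compound; controls receive <5% DMSO. Total RNA is DNase-treated and qRT-PCR is run in quadruplicate. Values are normalized to GAPDH and given as % of untreated control.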

O=c1oc2c(O)c(O)c(O)c3c(=O)oc4c(O)c(O)cc1c4c23 [FLAVELLAGIC ACID]
Activity [1]: 99% | Activity [2]: 91%

O=c1oc2c(O)c(O)c(O)c3c(=O)oc4c(O)c(O)c(O)c1c4c23 [CORULEOELLAGIC ACID]
Activity [3]: 73%
